# Laboratory results reported in ChEMBL document CHEMBL5724801, “EUbOPEN Chemogenomics Library - Multiplex” (2024).
# Values joined by “and” are separate entries in the source; they are usually repeats but may differ in a detail not shown here. Equal entries are not always repeated.
# Legend:
# HEK-293T = experiment: Multiplex assay against HEK293T; assay type: toxicity, cell-based; settings: human
# Summary of the method: (§1)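 Hoechst33342, BioTracker Green Microtubule Cytoskeleton Dye, MitoTracker Red and Annexin V Alexa Fluor 680 were added to live cells at seeding, and imaging on a CQ1 microscope at 37°C and 5% CO2 followed compound addition. Gating by CellPathfinder machine learning separated cells into Hoechst high-intensity objects or normal cells, then normal cells into healthy, pyknosed or fragmented nuclei, then pyknosed cells into mitotic or apoptotic. Per cents of healthy-nucleus cells are reported for the tubulin, mitochondrial-mass and membrane-permeability phenotypes.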
# Fibroblast = experiment: Multiplex assay against human fibroblast; assay type: toxicity, cell-based; summary of the method: as §1
# [1] = 24 h, 10 µM, compound concentration 10 uM
# [2] = 48 h, 1 µM, compound concentration 1 uM
# [3] = 48 h, 10 µM, compound concentration 10 uM
# [4] = 12 h, 1 µM, compound concentration 1 uM
# [5] = 12 h, 10 µM, compound concentration 10 uM
# [6] = 24 h, 1 µM, compound concentration 1 uM
structure (smiles),measurement,setting,value
Cl.c1ccc2c(c1)CCC[C@H]2Nc1nc2ccccc2[nH]1,Population Apoptotic (%),HEK-293T; [1],10.9% and 23.53%
same,Population Fragmented Nuclei (%),HEK-293T; [1],2.57% and 5.7%
same,Population Hoechst High Intensity Objects (%),HEK-293T; [1],0%
same,Population Membrane Permeable-Phenotype (%),HEK-293T; [1],2.68% and 0%
same,Population Mitochondria Different-Phenotype (%),HEK-293T; [1],18.75% and 10%
same,Population Mitotic Cells (%),HEK-293T; [1],89.1% and 76.47%
same,Population Normal (%),HEK-293T; [1],100%
same,Population Pyknosed Nuclei (%),HEK-293T; [1],30.89% and 75.32%
same,Population Tubulin-Different-Phenotype (%),HEK-293T; [1],23.81% and 10%
same,Population Apoptotic (%),HEK-293T; [2],8.15% and 21.05%
same,Population Fragmented Nuclei (%),HEK-293T; [2],2.18% and 2.63%
same,Population Healthy Nuclei (%),HEK-293T; [2],84.41% and 64.04%
same,Population Hoechst High Intensity Objects (%),HEK-293T; [2],0% and 0.44%
same,Population Membrane Permeable-Phenotype (%),HEK-293T; [2],3.88% and 2.74%
same,Population Mitochondria Different-Phenotype (%),HEK-293T; [2],18.59% and 17.81%
same,Population Mitotic Cells (%),HEK-293T; [2],91.85% and 78.95%
same,Population Normal (%),HEK-293T; [2],100% and 99.56%
same,Population Pyknosed Nuclei (%),HEK-293T; [2],13.41% and 33.33%
same,Population Fragmented Nuclei (%),HEK-293T; [3],2.01% and 3.85%
same,Population Healthy Nuclei (%),HEK-293T; [3],79.3% and 55.49%
same,Population Hoechst High Intensity Objects (%),HEK-293T; [3],0.32% and 0%
same,Population Membrane Permeable-Phenotype (%),HEK-293T; [3],5.99% and 1.98%
same,Population Mitochondria Different-Phenotype (%),HEK-293T; [3],26.23% and 33.66%
same,Population Mitotic Cells (%),HEK-293T; [3],94.35% and 78.38%
same,Population Normal (%),HEK-293T; [3],99.68% and 100%
same,Population Pyknosed Nuclei (%),HEK-293T; [3],18.69% and 40.66%
same,Population Apoptotic (%),Fibroblast; [4],11.32% and 10.42%
same,Population Fragmented Nuclei (%),Fibroblast; [4],9.36% and 5.1%
same,Population Healthy Nuclei (%),Fibroblast; [4],64.53% and 70.41%
same,Population Hoechst High Intensity Objects (%),Fibroblast; [4],0%
same,Population Membrane Permeable-Phenotype (%),Fibroblast; [4],6.11% and 2.17%
same,Population Mitochondria Different-Phenotype (%),Fibroblast; [4],6.87% and 9.42%
same,Population Mitotic Cells (%),Fibroblast; [4],88.68% and 89.58%
same,Population Normal (%),Fibroblast; [4],100%
same,Population Pyknosed Nuclei (%),Fibroblast; [4],26.11% and 24.49%
same,Population Tubulin-Different-Phenotype (%),Fibroblast; [4],18.32% and 18.12%
same,Total Cell Count,Fibroblast; [4],203 and 196
same,Population Apoptotic (%),Fibroblast; [5],5% and 13.89%
same,Population Fragmented Nuclei (%),Fibroblast; [5],8.94% and 7.57%
same,Population Healthy Nuclei (%),Fibroblast; [5],46.37% and 72.97%
same,Population Hoechst High Intensity Objects (%),Fibroblast; [5],0%
same,Population Membrane Permeable-Phenotype (%),Fibroblast; [5],8.43% and 2.96%
same,Population Mitochondria Different-Phenotype (%),Fibroblast; [5],10.84% and 15.56%
same,Population Mitotic Cells (%),Fibroblast; [5],95% and 86.11%
same,Population Normal (%),Fibroblast; [5],100%
same,Population Pyknosed Nuclei (%),Fibroblast; [5],44.69% and 19.46%
same,Population Tubulin-Different-Phenotype (%),Fibroblast; [5],24.1% and 30.37%
same,Total Cell Count,Fibroblast; [5],179 and 185
same,Population Apoptotic (%),Fibroblast; [6],11.36% and 6.25%
same,Population Fragmented Nuclei (%),Fibroblast; [6],6.72% and 4.74%
same,Population Healthy Nuclei (%),Fibroblast; [6],74.79% and 78.42%
same,Population Hoechst High Intensity Objects (%),Fibroblast; [6],0%
same,Population Membrane Permeable-Phenotype (%),Fibroblast; [6],4.49% and 2.01%
same,Population Mitochondria Different-Phenotype (%),Fibroblast; [6],8.43% and 5.37%
same,Population Mitotic Cells (%),Fibroblast; [6],88.64% and 93.75%
same,Population Normal (%),Fibroblast; [6],100%
same,Population Pyknosed Nuclei (%),Fibroblast; [6],18.49% and 16.84%
same,Population Tubulin-Different-Phenotype (%),Fibroblast; [6],17.98% and 10.07%
same,Total Cell Count,Fibroblast; [6],238 and 190
same,Population Apoptotic (%),Fibroblast; [1],6.56% and 11.11%
same,Population Fragmented Nuclei (%),Fibroblast; [1],8.38% and 10.7%
same,Population Healthy Nuclei (%),Fibroblast; [1],57.54% and 74.87%
same,Population Hoechst High Intensity Objects (%),Fibroblast; [1],0%
same,Population Membrane Permeable-Phenotype (%),Fibroblast; [1],2.91% and 1.43%
same,Population Mitochondria Different-Phenotype (%),Fibroblast; [1],13.59% and 7.86%
same,Population Mitotic Cells (%),Fibroblast; [1],93.44% and 88.89%
same,Population Normal (%),Fibroblast; [1],100%
same,Population Pyknosed Nuclei (%),Fibroblast; [1],34.08% and 14.44%
same,Population Tubulin-Different-Phenotype (%),Fibroblast; [1],35.92% and 30.71%
same,Total Cell Count,Fibroblast; [1],179 and 187
same,Population Apoptotic (%),Fibroblast; [2],7.14% and 20%
same,Population Fragmented Nuclei (%),Fibroblast; [2],7.17% and 4.5%
same,Population Healthy Nuclei (%),Fibroblast; [2],87.25% and 88%
same,Population Hoechst High Intensity Objects (%),Fibroblast; [2],0%
same,Population Membrane Permeable-Phenotype (%),Fibroblast; [2],0.91% and 2.27%
same,Population Mitochondria Different-Phenotype (%),Fibroblast; [2],9.13% and 3.98%
same,Population Mitotic Cells (%),Fibroblast; [2],92.86% and 80%
same,Population Normal (%),Fibroblast; [2],100%
same,Population Pyknosed Nuclei (%),Fibroblast; [2],5.58% and 7.5%
same,Population Tubulin-Different-Phenotype (%),Fibroblast; [2],5.48% and 13.64%
same,Total Cell Count,Fibroblast; [2],251 and 200
same,Population Apoptotic (%),Fibroblast; [3],21.05% and 50%
same,Population Fragmented Nuclei (%),Fibroblast; [3],12.39% and 11.11%
same,Population Healthy Nuclei (%),Fibroblast; [3],78.9% and 84.44%
same,Population Hoechst High Intensity Objects (%),Fibroblast; [3],0%
same,Population Membrane Permeable-Phenotype (%),Fibroblast; [3],1.74% and 4.21%
same,Population Mitochondria Different-Phenotype (%),Fibroblast; [3],6.4% and 3.68%
same,Population Mitotic Cells (%),Fibroblast; [3],78.95% and 50%
same,Population Normal (%),Fibroblast; [3],100%
same,Population Pyknosed Nuclei (%),Fibroblast; [3],8.72% and 4.44%
same,Population Tubulin-Different-Phenotype (%),Fibroblast; [3],19.19% and 32.11%
same,Total Cell Count,Fibroblast; [3],218 and 225
